In ChEMBL document CHEMBL2401626 (J Med Chem, 2013) one finds Activity and IC50 data, which are given here for 3 compounds.

Active and inactive are the calls of the source. The rule behind the calls is not given here.

The nature of series [1]: Cytotoxicity against human SH-SY5Y cells assessed as cell viability at 10 uM after 24 hrs by MTT assay. The class given is cell-based. In a few lines: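 SH-SY5Y cells seeded 5 × 10^4/well, then exposed to compound for 24 h at 37 °C. MTT (0.5 mg/mL final) added for 4 h; formazan dissolved in DMSO and read at 570 nm. Viability is treated/untreated absorbance × 100, each corrected for zero-day control. Three independent experiments in sextuplicate.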
(In general: Formazan colour is commonly taken as a measure of viable cells.)

Another series has as its target Acetylcholinesterase (Electrophorus electricus, UniProt O42275). The experiment in a line: Inhibition of electric eel AChE using acetylthiocholine chloride as substrate preincubated for 15 mins followed by substrate addition measured every 1 min by Ellman's method. In outline: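 Ellman method in 0.1 M potassium phosphate buffer, pH 8.0, 1 mL assay containing DTNB and thiocholine substrate (each 50 μL of 0.01 M stock). Enzyme (AChE stock 2.0 units/mL) preincubated with compound 15 min at 37 °C, then substrate added. A412 read at 1 min intervals at 37 °C. Each concentration in triplicate. IC50 from at least three experiments.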
Background: In Ellman's method for cholinesterases, released thiocholine reacts with DTNB.

In a further series the target is Cholinesterase (Equus caballus, UniProt P81908). The experiment in a line: Inhibition of equine serum BuChE using butylthiocholine chloride as substrate preincubated for 15 mins followed by substrate addition measured every 1 min by Ellman's method.
Sequence of Cholinesterase (P81908 whole entry): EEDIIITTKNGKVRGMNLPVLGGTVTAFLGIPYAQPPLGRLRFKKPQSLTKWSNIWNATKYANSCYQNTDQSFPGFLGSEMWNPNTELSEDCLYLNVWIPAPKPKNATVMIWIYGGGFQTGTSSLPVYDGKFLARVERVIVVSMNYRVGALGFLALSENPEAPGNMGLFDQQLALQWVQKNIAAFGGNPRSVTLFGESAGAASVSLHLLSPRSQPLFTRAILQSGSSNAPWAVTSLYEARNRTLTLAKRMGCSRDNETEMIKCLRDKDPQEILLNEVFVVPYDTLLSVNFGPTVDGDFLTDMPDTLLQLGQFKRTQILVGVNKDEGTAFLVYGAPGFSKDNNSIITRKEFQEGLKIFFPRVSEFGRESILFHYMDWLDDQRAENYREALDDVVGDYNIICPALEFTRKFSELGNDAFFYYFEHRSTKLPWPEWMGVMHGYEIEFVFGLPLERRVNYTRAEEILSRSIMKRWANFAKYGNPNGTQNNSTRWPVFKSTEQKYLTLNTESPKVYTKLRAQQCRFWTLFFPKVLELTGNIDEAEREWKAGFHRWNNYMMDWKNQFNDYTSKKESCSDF
The target of series [2] is Amyloid-beta precursor protein (Homo sapiens, UniProt P05067).
Sequence of Amyloid-beta precursor protein (P05067 whole entry): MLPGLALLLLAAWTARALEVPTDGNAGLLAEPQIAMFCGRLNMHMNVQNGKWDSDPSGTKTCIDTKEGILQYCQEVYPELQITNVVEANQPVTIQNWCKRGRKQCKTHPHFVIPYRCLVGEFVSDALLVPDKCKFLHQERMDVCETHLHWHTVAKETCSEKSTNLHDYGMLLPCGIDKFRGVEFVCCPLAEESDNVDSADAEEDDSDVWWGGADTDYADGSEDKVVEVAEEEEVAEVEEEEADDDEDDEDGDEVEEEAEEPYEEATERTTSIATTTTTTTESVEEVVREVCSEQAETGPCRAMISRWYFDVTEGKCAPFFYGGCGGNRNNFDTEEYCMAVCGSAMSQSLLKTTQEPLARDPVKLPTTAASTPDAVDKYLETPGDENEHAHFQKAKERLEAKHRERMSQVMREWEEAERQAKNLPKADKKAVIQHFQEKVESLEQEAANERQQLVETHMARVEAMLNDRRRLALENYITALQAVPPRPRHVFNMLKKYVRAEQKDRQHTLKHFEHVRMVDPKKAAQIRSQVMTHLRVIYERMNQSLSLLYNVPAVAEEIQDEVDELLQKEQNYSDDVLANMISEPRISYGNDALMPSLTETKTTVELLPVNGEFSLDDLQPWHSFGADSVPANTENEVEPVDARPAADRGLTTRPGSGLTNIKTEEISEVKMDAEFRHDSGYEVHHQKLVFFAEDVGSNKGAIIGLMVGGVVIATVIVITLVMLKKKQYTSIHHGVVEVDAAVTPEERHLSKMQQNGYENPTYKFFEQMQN
Series [3] concerns the target T1, Amine oxidase [flavin-containing] B (Homo sapiens, UniProt P27338).
T1 sequence (P27338 whole entry): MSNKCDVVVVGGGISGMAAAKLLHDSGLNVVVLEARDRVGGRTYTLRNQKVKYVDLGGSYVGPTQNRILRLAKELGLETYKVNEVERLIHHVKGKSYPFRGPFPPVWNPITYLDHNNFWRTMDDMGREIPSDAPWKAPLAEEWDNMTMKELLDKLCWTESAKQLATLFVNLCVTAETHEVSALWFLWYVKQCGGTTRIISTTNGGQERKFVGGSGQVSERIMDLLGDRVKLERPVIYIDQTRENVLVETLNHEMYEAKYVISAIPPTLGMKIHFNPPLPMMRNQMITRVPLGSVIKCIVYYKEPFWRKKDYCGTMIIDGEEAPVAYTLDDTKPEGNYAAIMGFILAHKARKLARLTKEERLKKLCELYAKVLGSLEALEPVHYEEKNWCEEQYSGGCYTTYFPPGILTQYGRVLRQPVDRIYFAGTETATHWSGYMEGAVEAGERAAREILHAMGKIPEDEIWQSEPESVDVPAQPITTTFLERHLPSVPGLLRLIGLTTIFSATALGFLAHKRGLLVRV

The next series has as its system Mus musculus. The series can be described thus: Acute toxicity in KM mouse at 677 to 2000 mg/kg, po after 14 days. The class given is organism-based. The note with it: in vivo, 336 h. Also on record: dose 677-2000 mg/kg, route oral. In a few lines:
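Male KM mice (22 days, 18−20 g), fasted overnight with free access to water, n = 5 per group; single oral dose of 0, 677, 1333 or 2000 mg/kg suspended in 0.5% CMC-Na. Watched continuously for 4 h, intermittently for 24 h, then occasionally to day 14 for behaviour and mortality; killed day 14, heart, liver and kidneys examined macroscopically.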

For series [4], the target named is T2, Amine oxidase [flavin-containing] A (Homo sapiens, UniProt P21397).
T2 sequence (P21397 whole entry): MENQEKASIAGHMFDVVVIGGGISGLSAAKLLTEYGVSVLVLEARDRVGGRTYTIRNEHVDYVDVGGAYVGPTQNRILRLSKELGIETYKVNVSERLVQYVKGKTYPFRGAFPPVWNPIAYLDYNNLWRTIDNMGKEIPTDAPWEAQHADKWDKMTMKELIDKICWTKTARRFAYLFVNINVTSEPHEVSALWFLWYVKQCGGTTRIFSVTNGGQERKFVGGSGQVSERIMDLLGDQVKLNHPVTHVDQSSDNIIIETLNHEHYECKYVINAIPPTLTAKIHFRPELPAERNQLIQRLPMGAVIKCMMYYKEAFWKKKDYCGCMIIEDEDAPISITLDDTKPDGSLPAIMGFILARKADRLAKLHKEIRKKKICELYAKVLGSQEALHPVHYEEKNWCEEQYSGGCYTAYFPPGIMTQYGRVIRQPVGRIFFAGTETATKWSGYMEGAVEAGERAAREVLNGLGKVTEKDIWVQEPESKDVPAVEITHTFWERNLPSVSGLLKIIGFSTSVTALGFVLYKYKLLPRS
The experiment in a line: Inhibition of human recombinant MAOA using p-tyramine as substrate incubated for 15 mins prior to substrate addition measured after 20 mins by fluorescence plate reader analysis.

Another series relates to SH-SY5Y. The experiment in a line: Antioxidant activity in human SH-SY5Y cells assessed as decrease in t-BuOOH-induced intracellular ROS production at 5 to 20 uM incubated for 24 hrs prior to t-BuOOH challenge measured after 30 mins by DCFHDA-based fluorescence assay. In kind it is functional, cell-based. In outline:
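SH-SY5Y cells (DMEM, 10% FCS, 37 °C, 5% CO2) seeded 1 × 10^4/well and grown 24 h. Compound added for 24 h; Trolox control at 5, 10, 20 μM. Cells are then washed, loaded with 5 μM DCFH-DA in PBS for 30 min, and challenged with 0.1 mM t-BuOOH for 30 min. Fluorescence read at ex 485/em 535 nm. Result is % of control by formula; three independent experiments in sextuplicate.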

The term IC50 denotes the concentration that gives 50% inhibition.

Sequence of Acetylcholinesterase (O42275 whole entry): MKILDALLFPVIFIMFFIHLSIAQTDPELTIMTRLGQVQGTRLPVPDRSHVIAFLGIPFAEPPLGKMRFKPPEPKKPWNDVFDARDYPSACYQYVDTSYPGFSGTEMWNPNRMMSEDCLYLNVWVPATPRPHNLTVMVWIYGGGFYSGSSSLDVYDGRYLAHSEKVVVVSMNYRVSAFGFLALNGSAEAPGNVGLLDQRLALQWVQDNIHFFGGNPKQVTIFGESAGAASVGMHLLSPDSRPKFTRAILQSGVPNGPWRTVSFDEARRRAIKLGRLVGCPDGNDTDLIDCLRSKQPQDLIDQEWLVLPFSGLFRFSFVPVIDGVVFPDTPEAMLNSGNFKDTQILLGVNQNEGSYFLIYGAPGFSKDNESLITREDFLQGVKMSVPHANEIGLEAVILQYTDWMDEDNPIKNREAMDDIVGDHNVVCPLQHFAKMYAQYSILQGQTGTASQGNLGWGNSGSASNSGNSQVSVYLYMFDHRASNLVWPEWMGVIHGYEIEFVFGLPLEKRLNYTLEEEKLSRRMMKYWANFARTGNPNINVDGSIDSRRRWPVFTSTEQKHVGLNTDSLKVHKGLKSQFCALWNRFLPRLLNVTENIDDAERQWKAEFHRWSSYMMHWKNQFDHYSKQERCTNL

As for `COc1cc(/C=C/c2ccc(NCc3cc(N(C)C)ccc3O)cc2)cc(OC)c1`, the Activity entry (in series [1]; with Mus musculus) was “Non-toxic” in each case. For the same compound, the IC50 is 36 µM against Acetylcholinesterase; above 50 µM against Cholinesterase; 7.56 µM in series [2]; 12.2 µM in series [3]; 8.19 µM in series [4].

In the case of `Cc1c(C)c2c(c(C)c1O)CCC(C)(C(=O)O)O2` (racemic), the outcome in the series on SH-SY5Y was Active.

As for `CN(C)c1ccc(O)c(CNc2ccc(/C=C/c3cc(O)cc(O)c3)cc2)c1`, the Activity entry in series [1] is “Non-toxic”. For the same compound, the IC50 against Acetylcholinesterase worked out at 6.27 µM; against Cholinesterase, 21.2 µM; in series [2] it was 6.51 µM; in series [3], 14.1 µM; in series [4] it was 7.08 µM.
